Reference: ChEMBL document CHEMBL4402547, “Synthesis and Pharmacological Characterization of Conformationally Restricted Retigabine Analogues as Novel Neuronal Kv7 Channel Activators” (J Med Chem, 2020)
Calls of active or inactive are those of the source. The calls are words filed in the database; no cut-off is given here.

Molecular target: T1, Potassium voltage-gated channel subfamily KQT member 2 (Homo sapiens, UniProt O43526)
T1 sequence (O43526 whole entry): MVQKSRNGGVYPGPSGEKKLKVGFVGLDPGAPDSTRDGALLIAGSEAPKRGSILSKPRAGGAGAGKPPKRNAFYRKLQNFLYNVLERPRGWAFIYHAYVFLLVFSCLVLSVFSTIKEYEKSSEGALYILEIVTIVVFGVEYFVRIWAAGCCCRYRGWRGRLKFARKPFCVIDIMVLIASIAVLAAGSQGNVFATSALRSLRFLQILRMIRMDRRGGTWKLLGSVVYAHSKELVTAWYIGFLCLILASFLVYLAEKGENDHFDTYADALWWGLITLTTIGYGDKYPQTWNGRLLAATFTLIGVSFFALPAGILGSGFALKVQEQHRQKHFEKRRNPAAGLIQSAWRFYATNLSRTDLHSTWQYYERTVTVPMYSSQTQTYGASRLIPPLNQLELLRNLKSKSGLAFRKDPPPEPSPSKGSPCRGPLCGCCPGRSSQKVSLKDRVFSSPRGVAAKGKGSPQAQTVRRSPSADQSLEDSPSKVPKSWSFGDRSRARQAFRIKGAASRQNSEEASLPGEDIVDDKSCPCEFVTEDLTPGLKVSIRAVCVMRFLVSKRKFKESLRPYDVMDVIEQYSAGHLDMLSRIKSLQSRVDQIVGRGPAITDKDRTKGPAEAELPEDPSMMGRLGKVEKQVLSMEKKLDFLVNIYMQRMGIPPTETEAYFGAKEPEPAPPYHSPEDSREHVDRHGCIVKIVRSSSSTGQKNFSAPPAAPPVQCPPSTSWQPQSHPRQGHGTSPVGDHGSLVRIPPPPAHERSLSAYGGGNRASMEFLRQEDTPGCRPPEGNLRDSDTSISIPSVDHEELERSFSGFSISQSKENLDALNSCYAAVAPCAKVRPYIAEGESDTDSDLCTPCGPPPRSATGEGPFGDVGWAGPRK
Test: Activation of human Kv7.2 expressed in CHO cells assessed as increase in current amplitude at 10 uM measured at holding potential of 0 mV by whole cell patch clamp electrophysiology assay relative to control
Assay type: cell-based
Summary of the method: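 Transiently transfected CHO cells expressing human Kv7.2, whole-cell patch clamp at 20–22°C in HEPES-buffered saline pH 7.4. Cells held at −80 mV and ramped −80 to +20 mV over 3 s, before and during 10 μM drug. Ramp current at 0 mV taken as drug/control ratio; mean ± SEM of ≥3 cells, ≥2 transfections.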
With `O=C(CC1CCCCC1)Nc1ccc2c(c1)CCN2Cc1ccc(F)cc1` the Activity was “inactive”.
In the case of `CCCCCCC(=O)Nc1ccc2c(c1)CCC/C2=C\c1ccc(C(F)(F)F)cc1`, the Activity is reported as “inactive”.
In the case of `COc1ccc(CN2c3ccc(NS(=O)(=O)C4CCCCC4)cc3CC2C)cc1` (racemic), the Activity is reported as “inactive”.
In the case of `O=S(=O)(Nc1ccc2c(c1)CCN2CCc1ccc(F)cc1)C1CCCCC1`, the Activity is reported as “inactive”.
With `CCCCN(C)CC(=O)Nc1ccc2c(ccn2Cc2ccc(C(F)(F)F)cc2)c1` the Activity was “inactive”.
In the case of `CC1(C)[C@H]2CC[C@]1(CS(=O)(=O)Nc1ccc3c(c1)CCN3Cc1ccc(F)cc1)C(=O)C2`, the Activity is reported as “inactive”.
For `O=[N+]([O-])c1cc(Br)ccc1CN1CCc2cc(NS(=O)(=O)C3CCCCC3)ccc21`, the Activity was “Active”.
In the case of `CCCCCCC(=O)Nc1ccc2c(ccn2Cc2ccc(OCOC)cc2)c1`, the Activity is reported as “inactive”.
For `COc1ccc(Cn2ccc3cc(NS(=O)(=O)C4CCCCC4)ccc32)cc1`, the Activity was “inactive”.
In the case of `O=S(=O)(Nc1ccc2c(ccn2Cc2ccc(C(F)(F)F)cc2)c1)C1CCCCC1`, the Activity is reported as “inactive”.
For `O=S(=O)(Nc1ccc2c(c1)CCN2Cc1ccc(C(F)(F)F)cc1)C1CCCCC1`, the Activity was “inactive”.
In the case of `CCCCCCC(=O)Nc1ccc2c(c1)CCCC2Cc1ccc(C(F)(F)F)cc1` (racemic), the Activity is reported as “inactive”.
For `O=C(Nc1ccc2c(c1)CCN2Cc1ccc(F)cc1)NC1CCCCC1`, the Activity was “inactive”.
In the case of `CC(C)[C@H]1CC[C@H](C)C[C@@H]1OC(=O)Nc1ccc2c(c1)CCN2Cc1ccc(F)cc1`, the Activity is reported as “inactive”.
With `O=S(=O)(Nc1ccc2c(c1)CCN2Cc1ccc(F)cc1)c1ccccc1` the Activity was “inactive”.
With `O=S(=O)(Nc1ccc2c(c1)CCN2Cc1ccc(C(F)(F)F)cc1C(F)(F)F)C1CCCCC1` the Activity was “inactive”.
With `O=S(=O)(Nc1ccc2c(c1)CCN2Cc1ccc(F)cc1)N1CCCCCC1` the Activity was “inactive”.
In the case of `CC(=O)Nc1ccc2c(c1)CCN2Cc1ccc(F)cc1`, the Activity is reported as “inactive”.
For `CCOC(=O)Nc1ccc2c(c1)CCN2Cc1ccc(F)cc1`, the Activity was “inactive”.
In the case of `O=C(c1ccc(F)cc1)N1CCc2cc(NS(=O)(=O)C3CCCCC3)ccc21`, the Activity is reported as “inactive”.
With `CCCCCCS(=O)(=O)Nc1ccc2c(c1)CCN2Cc1ccc(F)cc1` the Activity was “inactive”.
For `COc1ccc(CN2CCc3cc(NS(=O)(=O)C4CCCCC4)ccc32)cc1`, the Activity was “Active”.
For `O=C(Nc1ccc(Cl)nc1)c1ccc(F)c(F)c1`, the Activity was “Active”.
For `CC(C)(C)CNC(=O)Nc1ccc2c(c1)CCN2Cc1ccc(F)cc1`, the Activity was “inactive”.
In the case of `CC1CC(C)CN(S(=O)(=O)Nc2ccc3c(c2)CCN3Cc2ccc(F)cc2)C1` (stereo unspecified), the Activity is reported as “inactive”.
In the case of `CCCCS(=O)(=O)Nc1ccc2c(c1)CCN2Cc1ccc(F)cc1`, the Activity is reported as “inactive”.
With `CCOC(=O)Nc1ccc(NCc2ccc(F)cc2)nc1N` the Activity was “Active”.
For `CC(C)(C)CNC(=N)Nc1ccc2c(c1)CCN2Cc1ccc(F)cc1`, the Activity was “inactive”.
With `CCCCCCC(=O)Nc1ccc2c(ccn2Cc2ccc(O)cc2)c1` the Activity was “inactive”.
With `O=C(Cc1ccc(Cl)cc1)N1CCc2cc(NS(=O)(=O)C3CCCCC3)ccc21` the Activity was “inactive”.
In the case of `O=S(=O)(Nc1ccc2c(ccn2Cc2ccc(F)cc2)c1)C1CCCCC1`, the Activity is reported as “Active”.
In the case of `O=C(Nc1ccc2c(c1)CCN2Cc1ccc(F)cc1)C1CCCCC1`, the Activity is reported as “inactive”.
For `CC(C)CS(=O)(=O)Nc1ccc2c(c1)CCN2Cc1ccc(F)cc1`, the Activity was “inactive”.
In the case of `O=S(=O)(Nc1ccc2c(c1)CCN2Cc1ccc(F)cc1F)C1CCCCC1`, the Activity is reported as “Active”.
For `CCCCNCC(=O)Nc1ccc2c(ccn2Cc2ccc(C(F)(F)F)cc2)c1`, the Activity was “inactive”.
For `CCCCCCCCCCCCCCCC(=O)Nc1ccc2c(ccn2Cc2ccc(C(F)(F)F)cc2)c1`, the Activity was “inactive”.
With `O=S(=O)(Nc1ccc2c(c1)CCN2Cc1ccc(F)c(F)c1)C1CCCCC1` the Activity was “inactive”.
In the case of `CC1(C)[C@@H]2CC[C@@]1(CS(=O)(=O)Nc1ccc3c(c1)CCN3Cc1ccc(F)cc1)C(=O)C2`, the Activity is reported as “inactive”.
In the case of `CCCCCCC(=O)Nc1ccc2c(c1)CCC/C2=C/c1ccc(C(F)(F)F)cc1`, the Activity is reported as “inactive”.
In the case of `O=S(=O)(CCC1CCCCC1)Nc1ccc2c(ccn2Cc2ccc(F)cc2)c1`, the Activity is reported as “inactive”.

Molecular target: T1, Potassium voltage-gated channel subfamily KQT member 2
Test: Activation of human Kv7.2 expressed in CHO cells assessed as increase in current amplitude at 10 uM measured at holding potential of -40 mV by whole cell patch clamp electrophysiology assay relative to control
Assay type: cell-based
Summary of the method: (§1)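 CHO cells transiently co-transfected (Lipofectamine 2000, 4 μg total cDNA, EGFP marker) with human channel cDNA in pcDNA3.1, recorded 24 h later. Whole-cell patch clamp at 20–22°C, 3–5 MΩ pipettes, perfused extracellular solution pH 7.4. Held at −80 mV; 3-s ramps −80 to +20 mV ± 10 μM drug. Current at −40 mV with vs without drug expressed as ratio; ≥3 cells from ≥2 transfections, mean ± SEM.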
For `O=C(CC1CCCCC1)Nc1ccc2c(c1)CCN2Cc1ccc(F)cc1`, the Activity was “inactive”.
In the case of `CCCCCCC(=O)Nc1ccc2c(c1)CCC/C2=C\c1ccc(C(F)(F)F)cc1`, the Activity is reported as “inactive”.
In the case of `COc1ccc(CN2c3ccc(NS(=O)(=O)C4CCCCC4)cc3CC2C)cc1` (racemic), the Activity is reported as “inactive”.
In the case of `O=S(=O)(Nc1ccc2c(c1)CCN2CCc1ccc(F)cc1)C1CCCCC1`, the Activity is reported as “inactive”.
With `CCCCN(C)CC(=O)Nc1ccc2c(ccn2Cc2ccc(C(F)(F)F)cc2)c1` the Activity was “inactive”.
With `CC1(C)[C@H]2CC[C@]1(CS(=O)(=O)Nc1ccc3c(c1)CCN3Cc1ccc(F)cc1)C(=O)C2` the Activity was “inactive”.
In the case of `O=[N+]([O-])c1cc(Br)ccc1CN1CCc2cc(NS(=O)(=O)C3CCCCC3)ccc21`, the Activity is reported as “inactive”.
With `CCCCCCC(=O)Nc1ccc2c(ccn2Cc2ccc(OCOC)cc2)c1` the Activity was “inactive”.
For `COc1ccc(Cn2ccc3cc(NS(=O)(=O)C4CCCCC4)ccc32)cc1`, the Activity was “inactive”.
In the case of `O=S(=O)(Nc1ccc2c(ccn2Cc2ccc(C(F)(F)F)cc2)c1)C1CCCCC1`, the Activity is reported as “inactive”.
With `O=S(=O)(Nc1ccc2c(c1)CCN2Cc1ccc(C(F)(F)F)cc1)C1CCCCC1` the Activity was “inactive”.
For `CCCCCCC(=O)Nc1ccc2c(c1)CCCC2Cc1ccc(C(F)(F)F)cc1` (racemic), the Activity was “inactive”.
In the case of `O=C(Nc1ccc2c(c1)CCN2Cc1ccc(F)cc1)NC1CCCCC1`, the Activity is reported as “inactive”.
For `CC(C)[C@H]1CC[C@H](C)C[C@@H]1OC(=O)Nc1ccc2c(c1)CCN2Cc1ccc(F)cc1`, the Activity was “inactive”.
In the case of `O=S(=O)(Nc1ccc2c(c1)CCN2Cc1ccc(F)cc1)c1ccccc1`, the Activity is reported as “inactive”.
In the case of `O=S(=O)(Nc1ccc2c(c1)CCN2Cc1ccc(C(F)(F)F)cc1C(F)(F)F)C1CCCCC1`, the Activity is reported as “inactive”.
With `O=S(=O)(Nc1ccc2c(c1)CCN2Cc1ccc(F)cc1)N1CCCCCC1` the Activity was “inactive”.
With `CC(=O)Nc1ccc2c(c1)CCN2Cc1ccc(F)cc1` the Activity was “inactive”.
For `CCOC(=O)Nc1ccc2c(c1)CCN2Cc1ccc(F)cc1`, the Activity was “inactive”.
In the case of `O=C(c1ccc(F)cc1)N1CCc2cc(NS(=O)(=O)C3CCCCC3)ccc21`, the Activity is reported as “inactive”.
For `CCCCCCS(=O)(=O)Nc1ccc2c(c1)CCN2Cc1ccc(F)cc1`, the Activity was “inactive”.
In the case of `COc1ccc(CN2CCc3cc(NS(=O)(=O)C4CCCCC4)ccc32)cc1`, the Activity is reported as “inactive”.
For `O=C(Nc1ccc(Cl)nc1)c1ccc(F)c(F)c1`, the Activity was “Active”.
For `CC(C)(C)CNC(=O)Nc1ccc2c(c1)CCN2Cc1ccc(F)cc1`, the Activity was “inactive”.
For `CC1CC(C)CN(S(=O)(=O)Nc2ccc3c(c2)CCN3Cc2ccc(F)cc2)C1` (stereo unspecified), the Activity was “inactive”.
In the case of `CCCCS(=O)(=O)Nc1ccc2c(c1)CCN2Cc1ccc(F)cc1`, the Activity is reported as “inactive”.
In the case of `CCOC(=O)Nc1ccc(NCc2ccc(F)cc2)nc1N`, the Activity is reported as “Active”.
With `CC(C)(C)CNC(=N)Nc1ccc2c(c1)CCN2Cc1ccc(F)cc1` the Activity was “inactive”.
In the case of `CCCCCCC(=O)Nc1ccc2c(ccn2Cc2ccc(O)cc2)c1`, the Activity is reported as “inactive”.
For `O=C(Cc1ccc(Cl)cc1)N1CCc2cc(NS(=O)(=O)C3CCCCC3)ccc21`, the Activity was “inactive”.
For `O=S(=O)(Nc1ccc2c(ccn2Cc2ccc(F)cc2)c1)C1CCCCC1`, the Activity was “inactive”.
For `O=C(Nc1ccc2c(c1)CCN2Cc1ccc(F)cc1)C1CCCCC1`, the Activity was “inactive”.
For `CC(C)CS(=O)(=O)Nc1ccc2c(c1)CCN2Cc1ccc(F)cc1`, the Activity was “inactive”.
With `O=S(=O)(Nc1ccc2c(c1)CCN2Cc1ccc(F)cc1F)C1CCCCC1` the Activity was “inactive”.
For `CCCCNCC(=O)Nc1ccc2c(ccn2Cc2ccc(C(F)(F)F)cc2)c1`, the Activity was “inactive”.
With `CCCCCCCCCCCCCCCC(=O)Nc1ccc2c(ccn2Cc2ccc(C(F)(F)F)cc2)c1` the Activity was “inactive”.
With `O=S(=O)(Nc1ccc2c(c1)CCN2Cc1ccc(F)c(F)c1)C1CCCCC1` the Activity was “inactive”.
With `CC1(C)[C@@H]2CC[C@@]1(CS(=O)(=O)Nc1ccc3c(c1)CCN3Cc1ccc(F)cc1)C(=O)C2` the Activity was “inactive”.
For `CCCCCCC(=O)Nc1ccc2c(c1)CCC/C2=C/c1ccc(C(F)(F)F)cc1`, the Activity was “inactive”.
With `O=S(=O)(CCC1CCCCC1)Nc1ccc2c(ccn2Cc2ccc(F)cc2)c1` the Activity was “inactive”.

Test system: Potassium voltage-gated channel subfamily KQT member 2 (Homo sapiens), O43526 [W236L]
Sequence (O43526 whole entry W236L): as the sequence (O43526 whole entry) above, with W236L counted along it
Test: Activation of human Kv7.2 W236L mutant expressed in CHO cells assessed as channel current amplitude at 10 uM measured at holding potential of -40 mV by whole cell patch clamp electrophysiology assay
Assay type: cell-based
Summary of the method: as §1
For `O=C(Nc1ccc(Cl)nc1)c1ccc(F)c(F)c1`, the Activity was “Active”.

Test system: Potassium voltage-gated channel subfamily KQT member 2 (Homo sapiens), O43526 [F168L]
Sequence (O43526 whole entry F168L): as the sequence (O43526 whole entry) above, with F168L counted along it
Test: Activation of ICA-insensitive human Kv7.2 F168L mutant expressed in CHO cells assessed as increase in channel current amplitude at 10 uM measured at holding potential of -40 mV by whole cell patch clamp electrophysiology assay
Assay type: cell-based
Summary of the method: as §1
In the case of `O=C(Nc1ccc(Cl)nc1)c1ccc(F)c(F)c1`, the Activity is reported as “inactive”.

Test system: not listed separately
Test: Photostability of compound in pH 7.4 buffer assessed as compound degradation at 100 ug/ml incubated for 6 hrs under natural solar light-irradiation by HPLC analysis relative to control
Summary of the method: (§2)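 DMSO solutions diluted in pH 7.4 buffer, held in 1 cm quartz cells and exposed to natural daylight. Light-shielded controls kept at 37°C in foil. Aliquots drawn at set intervals and parent compound loss measured by UHPLC: C18 column, 0.1% TFA water/acetonitrile gradient, 45°C, detection at 254 nm.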
`COc1ccc(CN2CCc3cc(NS(=O)(=O)C4CCCCC4)ccc32)cc1` gave a Drug degradation of over 99%.
`O=S(=O)(Nc1ccc2c(ccn2Cc2ccc(F)cc2)c1)C1CCCCC1` gave a Drug degradation of 23.1%.
Compound `O=S(=O)(Nc1ccc2c(c1)CCN2Cc1ccc(F)cc1F)C1CCCCC1` has a Drug degradation of over 99%.

Test system: not listed separately
Test: Photostability of compound in pH 7.4 buffer assessed as compound degradation at 100 ug/ml incubated for 2 hrs under natural solar light-irradiation by HPLC analysis relative to control
Summary of the method: as §2
Compound `COc1ccc(CN2CCc3cc(NS(=O)(=O)C4CCCCC4)ccc32)cc1` has a Drug degradation of 37.5%.
Compound `O=S(=O)(Nc1ccc2c(ccn2Cc2ccc(F)cc2)c1)C1CCCCC1` has a Drug degradation of 6.46%.
`O=S(=O)(Nc1ccc2c(c1)CCN2Cc1ccc(F)cc1F)C1CCCCC1` showed a Drug degradation of 33.5%.

Test system: not listed separately
Test: Photostability of compound in pH 7.4 buffer assessed as compound degradation at 100 ug/ml incubated for 4 hrs under natural solar light-irradiation by HPLC analysis relative to control
Summary of the method: as §2
`COc1ccc(CN2CCc3cc(NS(=O)(=O)C4CCCCC4)ccc32)cc1` gave a Drug degradation of 84.7%.
Compound `O=S(=O)(Nc1ccc2c(ccn2Cc2ccc(F)cc2)c1)C1CCCCC1` has a Drug degradation of 15.8%.
With `O=S(=O)(Nc1ccc2c(c1)CCN2Cc1ccc(F)cc1F)C1CCCCC1` the Drug degradation was 81.7%.
